Measurements reported in ChEMBL document CHEMBL1240364, “Ex vivo comparison of microbicide efficacies for preventing HIV-1 genomic integration in intraepithelial vaginal cells” (Antimicrob Agents Chemother, 2010).
Blank lines part the entries; values can stand above or below the molecule they belong to.

Experiments:
[1] = system: Human immunodeficiency virus 1; test: Antiviral activity against HIV1 JRCSF infected in human vaginal intraepithelial cells assessed as viral genomic integration relative to control at 30 uM by singleplex PCR assay; conditions: Human immunodeficiency virus 1, JRCSF ISOLATE
[2] = system: Human immunodeficiency virus 1; test: Antiviral activity against HIV1 isolate M1 infected in human vaginal intraepithelial cells assessed as decrease in viral genomic integration at 1 uM after 48 hrs by multiplex PCR assay; format: functional; design: scale not given: the % may be the effect or the level left
Summary of the method: (§1)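 Vaginal epithelial sheets from two donors, EDTA-isolated and calcium-replenished, were preincubated with compound and then spinoculated with 100 ng/ml Gag p24 of primary mucosal isolate HIV-1M1 for 2 h at 1,200 × g. After 48 h culture, integration was measured by multiplex Alu-LTR/β-actin nested real-time PCR and expressed relative to untreated infection.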

[3] = system: Human immunodeficiency virus 1; test: Antiviral activity against HIV1 JRCSF infected in human vaginal epithelium assessed as inhibition of viral genomic integration by titration assay; format: functional; conditions: for IC50: Human immunodeficiency virus 1, JRCSF ISOLATE; for Activity: JRCSF ISOLATE
Summary of the method: (§2)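 Vaginal epithelial sheets separated from stroma with 5 mM EDTA overnight at 4°C, replenished 1 h with 5 mM CaCl2. Pretreated with compound titrations for 1 h, then spinoculated with 100 ng/ml Gag p24 HIV-1JRCSF for 2 h at 1,200 × g. Sheets washed and cultured 2–3 days at 37°C. Emigrated cells and sheets pooled; Alu-LTR nested real-time PCR run in quadruplicate. Integration expressed relative to untreated infection; IC50 by nonlinear regression.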

[4] = system: Human immunodeficiency virus 1; test: Antiviral activity against HIV1 JRCSF infected in human vaginal intraepithelial cells assessed as decrease in viral genomic integration at 30 uM by multiplex PCR assay; format: functional, JRCSF ISOLATE; design: scale not given: the % may be the effect or the level left
Summary of the method: (§3)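 EDTA-separated vaginal epithelial sheets, calcium-replenished, pretreated 1 h with a single compound concentration, then spinoculated with 100 ng/ml Gag p24 HIV-1JRCSF (2 h, 1,200 × g) and cultured 48 h at 37°C. Integrated DNA measured by Alu-LTR nested real-time PCR against an ACH-2 standard curve, with β-actin normalization run either in separate wells (singleplex) or in the same wells (multiplex). Quadruplicate PCRs; integration relative to untreated infection.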

[5] = system: Human immunodeficiency virus 1; test: Antiviral activity against HIV1 JRCSF infected in human vaginal intraepithelial cells assessed as viral genomic integration relative to control at 1 uM by singleplex PCR assay; conditions: Human immunodeficiency virus 1, JRCSF ISOLATE
[6] = system: Human immunodeficiency virus 1; test: Antiviral activity against HIV1 JRCSF infected in human vaginal intraepithelial cells assessed as decrease in viral genomic integration at 0.223 uM by multiplex PCR assay; format: functional, JRCSF ISOLATE; design: scale not given: the % may be the effect or the level left
Summary of the method: as §3

[7] = system: Human immunodeficiency virus 1; test: Antiviral activity against HIV1 JRCSF infected in PHA-activated human T cells assessed as inhibition of viral genomic integration by titration assay; format: functional, cell-based; conditions: T-cell
Summary of the method: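 PBMC from two blood donors activated 2 days with 0.4 μg/ml PHA; 100,000 lymphoblasts per well pretreated in duplicate with a concentration series for 1 h at room temperature, infected with 200 ng/ml Gag p24 HIV-1JRCSF for 2 h, washed, cultured 48 h at 37°C in medium with 50 U/ml IL-2. Integrated DNA measured by Alu-LTR nested real-time PCR; IC50 from nonlinear regression.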

[8] = system: Human immunodeficiency virus 1; test: Antiviral activity against HIV1 JRCSF infected in human vaginal intraepithelial cells assessed as viral genomic integration relative to control at 0.223 uM by singleplex PCR assay; conditions: Human immunodeficiency virus 1, JRCSF ISOLATE
[9] = system: Human immunodeficiency virus 1; test: Antiviral activity against HIV1 JRCSF infected in human intraepithelial leukocytes assessed as decrease viral integration at 0.5 ug/ml by titration assay; format: functional, JRCSF ISOLATE; design: scale not given: the % may be the effect or the level left
Summary of the method: as §2

[10] = system: Human immunodeficiency virus 1; test: Antiviral activity against HIV1 JRCSF infected in human intraepithelial leukocytes assessed as decrease viral integration at 0.1 ug/ml by titration assay; format: functional, JRCSF ISOLATE; design: scale not given: the % may be the effect or the level left
Summary of the method: as §2

[11] = system: Human immunodeficiency virus 1; test: Antiviral activity against HIV1 JRCSF infected in human vaginal epithelium leukocytes assessed as inhibition of viral genomic integration by titration assay; format: functional, cell-based; conditions: JRCSF ISOLATE
Summary of the method: as §2

[12] = system: Human immunodeficiency virus 1; test: Antiviral activity against HIV1 JRCSF infected in human vaginal epithelium mucosa assessed as decrease viral integration at 10 ng/ml by titration assay; format: functional; conditions: Human immunodeficiency virus 1, JRCSF ISOLATE
Summary of the method: as §2

[13] = system: Human immunodeficiency virus 1; test: Antiviral activity against HIV1 isolate M1 infected in human vaginal intraepithelial cells assessed as decrease in viral genomic integration at 0.223 uM after 48 hrs by multiplex PCR assay; format: functional; design: scale not given: the % may be the effect or the level left
Summary of the method: as §1

[14] = system: Human immunodeficiency virus 1; test: Antiviral activity against HIV1 JRCSF infected in human vaginal intraepithelial cells assessed as decrease in viral genomic integration at 1 uM by singleplex PCR assay; format: functional, JRCSF ISOLATE; design: scale not given: the % may be the effect or the level left
Summary of the method: as §3

- IC50 [3]: 5.84 nM
Molecule: Cc1ccc(-c2ccc3c(c2)C=C(C(=O)Nc2ccc(C[N+](C)(C)C4CCOCC4)cc2)CCC3)cc1.[Cl-]
- level, % of control at 30 µM [1]: 10%
- Activity [2]: <2%
- Activity [3]: Dose-dependent effect
- Activity [4]: 8.6%

Molecule: c1cc(CN2CCCNCCNCCCNCC2)ccc1CN1CCCNCCNCCCNCC1 [PLERIXAFOR]
- Activity [2]: 117%
- level, % of control at 1 µM [5]: 177%

Molecule: enfuvirtide
- Activity [6]: 6%
- IC50 ([7]; Human immunodeficiency virus 1, JRCSF ISOLATE): 7.57 nM
- Activity ([7]; JRCSF ISOLATE): Dose-dependent effect
- level, % of control at 0.223 µM [8]: 8%
- Activity [9]: 30.4%
- Activity [10]: 1.92%
- Activity [11]: Dose-dependent effect
- inhibition at 0.01 µg/mL [12]: > 80%
- Activity [13]: <2%

- IC50 [3]: 190 nM
Molecule: [N-]=[N+]=NCc1cccc(C(=O)/C=C(\O)C(=O)O)c1
- Activity [3]: Dose-dependent effect
- Activity [14]: 8.4%
